The results in this text go back to ChEMBL document CHEMBL3739340, “Synthesis and Evaluation of Novel Erlotinib-NSAID Conjugates as More Comprehensive Anticancer Agents” (ACS Med Chem Lett, 2015).

The term IC50 denotes the midpoint of a concentration-inhibition curve.

Data set [1] relates to A-431. As to the kind of experiment: Antiproliferative activity against human A431 cells after 72 hrs by CCK-8 assay. The data set is classed as functional, cell-based. Background: Formazan colour is commonly taken as a measure of viable cells.
Data set [2] has as its target Epidermal growth factor receptor (Homo sapiens, UniProt P00533). Description: Inhibition of EGFR (unknown origin) using tyrosine 4 as substrate by fluorescence analysis.
Data set [3] concerns the target T1, Prostaglandin G/H synthase 1 (Ovis aries, UniProt P05979).
T1 sequence (P05979 whole entry): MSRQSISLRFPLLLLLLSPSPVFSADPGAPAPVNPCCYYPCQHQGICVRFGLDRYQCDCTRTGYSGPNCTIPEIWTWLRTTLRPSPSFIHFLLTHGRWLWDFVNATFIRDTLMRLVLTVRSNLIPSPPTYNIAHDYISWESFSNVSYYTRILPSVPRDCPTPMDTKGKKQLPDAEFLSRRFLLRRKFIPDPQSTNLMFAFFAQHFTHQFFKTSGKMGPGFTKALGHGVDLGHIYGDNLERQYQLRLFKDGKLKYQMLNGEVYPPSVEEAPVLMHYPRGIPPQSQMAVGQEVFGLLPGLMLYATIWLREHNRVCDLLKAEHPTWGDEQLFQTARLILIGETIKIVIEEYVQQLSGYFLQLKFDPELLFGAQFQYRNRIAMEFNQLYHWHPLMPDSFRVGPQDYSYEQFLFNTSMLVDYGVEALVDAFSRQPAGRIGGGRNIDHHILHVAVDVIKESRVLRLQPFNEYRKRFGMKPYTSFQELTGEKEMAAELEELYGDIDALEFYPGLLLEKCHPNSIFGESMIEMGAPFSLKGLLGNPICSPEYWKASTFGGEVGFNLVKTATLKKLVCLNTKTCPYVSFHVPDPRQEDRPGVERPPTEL
As to the kind of experiment: Inhibition of Ovine COX-1 preincubated for 15 mins by fluorescence analysis.

Data set [4] can be described thus: Antiproliferative activity against human HCC827 cells after 72 hrs by CCK-8 assay. It counts as functional, cell-based. The conditions noted are these: HCC827, 72 h.
A short description of data set [5]: Drug level in human HCC827 cells treated with 2-(4-(3-ethynylphenylamino)-6-(2-methoxyethoxy)quinazolin-7-yloxy)ethyl 2-(6-methoxynaphthalen-2-yl)propanoate by LC-MS/MS analysis. The data set is classed as ADME, cell-based. In short, it runs like this:
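Conjugate added to culture medium (containing active serum) and incubated with HCC827 tumor cells for up to 24 h. Samples taken over time to follow hydrolysis of the conjugate and release of the parent molecules.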

Where [6] appears, read: Homo sapiens, A-431, 72 h, read-out: IC50.

Each structure is given as a SMILES string. Where only a bound is given, the exact number is not on record here.

Sequence of Epidermal growth factor receptor (P00533 whole entry): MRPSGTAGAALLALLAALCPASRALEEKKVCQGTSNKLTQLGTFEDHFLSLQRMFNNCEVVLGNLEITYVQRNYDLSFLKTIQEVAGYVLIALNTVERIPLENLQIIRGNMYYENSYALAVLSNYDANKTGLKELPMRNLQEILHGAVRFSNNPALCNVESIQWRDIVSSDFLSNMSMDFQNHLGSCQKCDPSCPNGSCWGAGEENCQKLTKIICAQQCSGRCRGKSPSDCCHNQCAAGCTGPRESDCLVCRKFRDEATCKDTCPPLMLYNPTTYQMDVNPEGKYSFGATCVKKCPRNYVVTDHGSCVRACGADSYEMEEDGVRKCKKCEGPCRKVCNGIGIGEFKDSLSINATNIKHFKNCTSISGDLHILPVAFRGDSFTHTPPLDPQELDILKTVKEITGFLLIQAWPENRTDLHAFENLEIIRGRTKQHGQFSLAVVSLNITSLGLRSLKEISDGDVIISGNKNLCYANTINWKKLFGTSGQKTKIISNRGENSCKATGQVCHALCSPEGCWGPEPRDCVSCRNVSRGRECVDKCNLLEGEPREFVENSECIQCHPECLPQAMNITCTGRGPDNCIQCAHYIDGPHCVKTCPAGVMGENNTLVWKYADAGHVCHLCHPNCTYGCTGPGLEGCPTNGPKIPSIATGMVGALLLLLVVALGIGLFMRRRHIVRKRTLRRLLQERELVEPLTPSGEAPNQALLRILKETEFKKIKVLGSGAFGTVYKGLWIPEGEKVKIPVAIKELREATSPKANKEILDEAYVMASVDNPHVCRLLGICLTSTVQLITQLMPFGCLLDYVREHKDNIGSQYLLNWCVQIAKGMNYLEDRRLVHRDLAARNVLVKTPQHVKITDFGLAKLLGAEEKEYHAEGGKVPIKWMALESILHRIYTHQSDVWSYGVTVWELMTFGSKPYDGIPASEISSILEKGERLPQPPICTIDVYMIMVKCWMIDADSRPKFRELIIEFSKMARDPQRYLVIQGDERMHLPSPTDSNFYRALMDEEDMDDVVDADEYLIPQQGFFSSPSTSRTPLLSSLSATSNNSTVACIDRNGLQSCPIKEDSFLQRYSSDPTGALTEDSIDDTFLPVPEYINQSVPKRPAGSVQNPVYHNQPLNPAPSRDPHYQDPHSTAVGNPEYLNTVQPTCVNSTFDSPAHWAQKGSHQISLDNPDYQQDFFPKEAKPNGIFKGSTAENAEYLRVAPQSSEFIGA

As for `C#Cc1cccc(Nc2ncnc3cc(OCCOC(=O)c4ccc(C(=O)Nc5ccc6c(c5)C(C)(C)CCC6(C)C)cc4)c(OCCOC(=O)c4ccc(C(=O)Nc5ccc6c(c5)C(C)(C)CCC6(C)C)cc4)cc23)c1`, the IC50 entry in data set [1] (a-431) is “Not Active”; in data set [2] it was 0.88 µM; in data set [3], > 10 µM; in data set [4], > 10 µM.
Regarding `CC1=C(CC(=O)O)c2cc(F)ccc2/C1=C\c1ccc([S+](C)[O-])cc1` (stereo not drawn), the IC50 in data set [2] is > 10 µM; in data set [3], 16 µM.
As for `C#Cc1cccc(Nc2ncnc3cc(OCCOC(=O)c4ccccc4OC(C)=O)c(OCCOC)cc23)c1`, the IC50 in data set [1] (setting [6]) is 1.8 µM; in data set [2] it was 0.005 µM; in data set [3], > 10 µM; in data set [4], 0.1 µM.
Turning to `CC(C)Cc1ccc(C(C)C(=O)O)cc1` (stereo not drawn) [IBUPROFEN], in data set [2], the IC50 is > 10 µM.
For `C#Cc1cccc(Nc2ncnc3cc(OCCOC(=O)Cc4c(C)n(C(=O)c5ccc(Cl)cc5)c5ccc(OC)cc45)c(OCCOC(=O)Cc4c(C)n(C(=O)c5ccc(Cl)cc5)c5ccc(OC)cc45)cc23)c1`, the IC50 in data set [1] (setting [6]) was > 10 µM; in data set [2], 0.033 µM; in data set [3], 31.4 µM; in data set [4], 1.6 µM.
Consider `C#Cc1cccc(Nc2ncnc3cc(OCCOC(=O)C(C)c4ccc5cc(OC)ccc5c4)c(OCCOC(=O)C(C)c4ccc5cc(OC)ccc5c4)cc23)c1` (stereo not drawn), for which the IC50 result in data set [1] (a-431) is “Not Active”; in data set [2] it was 0.39 µM; in data set [3] it was > 10 µM; in data set [4] it was 2.3 µM.
With `C#Cc1cccc(Nc2ncnc3cc(OCCOC(=O)CC4=C(C)/C(=C\c5ccc([S+](C)[O-])cc5)c5ccc(F)cc54)c(OCCOC)cc23)c1` (stereo not drawn), the IC50 in data set [1] (setting [6]) is 5.4 µM; in data set [2] it was 0.031 µM; in data set [3], > 10 µM; in data set [4] it was 0.3 µM.
Consider `C#Cc1cccc(Nc2ncnc3cc(OCCOC(=O)C(C)c4ccc(CC(C)C)cc4)c(OCCOC)cc23)c1` (stereo not drawn), for which the IC50 is 2.2 µM in data set [1] (setting [6]), 0.009 µM in data set [2], 44.7 µM in data set [3] and 0.4 µM in data set [4].
In the case of `C#Cc1cccc(Nc2ncnc3cc(OCCOC)c(OCCOC(=O)CC4=C(C)/C(=C\c5ccc([S+](C)[O-])cc5)c5ccc(F)cc54)cc23)c1` (stereo not drawn), the IC50 in data set [1] (setting [6]) turned out to be 4.8 µM; in data set [4], 0.4 µM.
With `COc1ccc2cc(C(C)C(=O)O)ccc2c1` (racemic), the Drug metabolism result in data set [5] is reported as “metabolite_detected”. Besides, the IC50 in data set [2] is > 10 µM.
For `C#Cc1cccc(Nc2ncnc3cc(OCCOC(=O)c4ccccc4OC(C)=O)c(OCCOC(=O)c4ccccc4OC(C)=O)cc23)c1`, the IC50 in data set [1] (setting [6]) is > 10 µM; in data set [2], 0.034 µM; in data set [3], 39.6 µM; in data set [4], 0.9 µM.
In the case of `CC(C(=O)O)c1cccc(C(=O)c2ccccc2)c1` (stereo not drawn) [KETOPROFEN], the IC50 was > 10 µM in data set [2] and 0.067 µM in data set [3].
As to `CC(=O)Oc1ccccc1C(=O)O` [ASPIRIN], the IC50 in data set [2] is > 10 µM.
As for `C#Cc1cccc(Nc2ncnc3cc(OCCOC)c(OCCOC(=O)C(C)c4ccc5cc(OC)ccc5c4)cc23)c1` (stereo not drawn), the IC50 in data set [1] (setting [6]) came out at 5 µM; in data set [4], 0.5 µM.
On the same counts, the results for `C#Cc1cccc(Nc2ncnc3cc(OCCOC)c(OCCOC(=O)Cc4c(C)n(C(=O)c5ccc(Cl)cc5)c5ccc(OC)cc45)cc23)c1` are > 10 µM and 1.2 µM.
As for `C#Cc1cccc(Nc2ncnc3cc(OCCOC(=O)C(C)c4ccc(CC(C)C)cc4)c(OCCOC(=O)C(C)c4ccc(CC(C)C)cc4)cc23)c1` (stereo not drawn), the IC50 result in data set [1] (a-431) was “Not Active”; in data set [2] it was > 10 µM; in data set [3] it was > 10 µM; in data set [4], 16.5 µM.
In the case of `C#Cc1cccc(Nc2ncnc3cc(OCCOC)c(OCCOC)cc23)c1` [ERLOTINIB], the IC50 in data set [3] is > 10 µM.
For `COc1ccc2c(c1)c(CC(=O)O)c(C)n2C(=O)c1ccc(Cl)cc1` [INDOMETHACIN], the IC50 in data set [2] is > 10 µM.
On to `C#Cc1cccc(Nc2ncnc3cc(OCCO)c(OCCOC)cc23)c1`, for which the Drug metabolism entry in data set [5] is “metabolite_detected”. The IC50 in data set [1] (setting [6]) is 1.27 µM; in data set [2] it was 0.001 µM; in data set [3], > 10 µM; in data set [4], 0.014 µM.
On to `C#Cc1cccc(Nc2ncnc3cc(OCCOC(=O)c4ccc(C(=O)Nc5ccc6c(c5)C(C)(C)CCC6(C)C)cc4)c(OCCOC)cc23)c1`, for which the IC50 in data set [1] (setting [6]) was > 10 µM; in data set [2], 0.032 µM; in data set [3], > 10 µM; in data set [4], 0.2 µM.
`C#Cc1cccc(Nc2ncnc3cc(OCCOC(=O)Cc4c(C)n(C(=O)c5ccc(Cl)cc5)c5ccc(OC)cc45)c(OCCOC)cc23)c1`: the IC50 in data set [1] (setting [6]) was > 10 µM; in data set [2], 0.027 µM; in data set [3] it was 11.3 µM; in data set [4], 0.9 µM.
`C#Cc1cccc(Nc2ncnc3cc(OCCOC)c(OCCOC(=O)C(C)c4ccc(CC(C)C)cc4)cc23)c1` (stereo not drawn): the IC50 in data set [1] (setting [6]) and in data set [4] was > 10 µM in each case.
For `C#Cc1cccc(Nc2ncnc3cc(OCCOC(=O)C(C)c4cccc(C(=O)c5ccccc5)c4)c(OCCOC(=O)C(C)c4cccc(C(=O)c5ccccc5)c4)cc23)c1` (stereo not drawn), the IC50 is > 10 µM in data set [1] (setting [6]) and 2.1 µM in data set [4].
For `C#Cc1cccc(Nc2ncnc3cc(OCCOC)c(OCCOC(=O)c4ccccc4OC(C)=O)cc23)c1`, in that order: > 10 µM and 0.1 µM.
For `C#Cc1cccc(Nc2ncnc3cc(OCCOC)c(OCCOC(=O)C(C)c4cccc(C(=O)c5ccccc5)c4)cc23)c1` (stereo not drawn), the figures for the IC50 in data set [1] (setting [6]) and in data set [4] were 1.7 µM and 0.3 µM, respectively.
As to `C#Cc1cccc(Nc2ncnc3cc(OCCOC(=O)CC4=C(C)/C(=C/c5ccc([S+](C)[O-])cc5)c5ccc(F)cc54)c(OCCOC(=O)CC4=C(C)/C(=C/c5ccc([S+](C)[O-])cc5)c5ccc(F)cc54)cc23)c1` (stereo not drawn), the IC50 in data set [1] (setting [6]) is > 10 µM; in data set [2], 0.027 µM; in data set [3], > 10 µM; in data set [4] it was 3.5 µM.
